From PubChem BioAssay
Rows were chosen to be rich in hits. Some 5.8% of all compounds tested hit in one or more screens of this group.
GASC1 inh: inhibitors of GASC-1 (KDM4C) histone demethylase, primary screen, biochemical, single concentration HTS; Lysine-specific demethylase 4C (Homo sapiens), Q9H3R0; GST-KDM4C 2-372, H3K9me3 peptide, LANCE TR-FRET; inhibition, % at 12.5 µM; 0.15% of 96,000 active;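 active = mean replicate inhibition above about 25%, with at least 55% of replicates also reaching it, limit read from the data, passing the limit was not always enough; inconclusive = only one of those two conditions met; inactive = neither condition met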
Target sequence (Q9H3R0 2-372 limits assumed): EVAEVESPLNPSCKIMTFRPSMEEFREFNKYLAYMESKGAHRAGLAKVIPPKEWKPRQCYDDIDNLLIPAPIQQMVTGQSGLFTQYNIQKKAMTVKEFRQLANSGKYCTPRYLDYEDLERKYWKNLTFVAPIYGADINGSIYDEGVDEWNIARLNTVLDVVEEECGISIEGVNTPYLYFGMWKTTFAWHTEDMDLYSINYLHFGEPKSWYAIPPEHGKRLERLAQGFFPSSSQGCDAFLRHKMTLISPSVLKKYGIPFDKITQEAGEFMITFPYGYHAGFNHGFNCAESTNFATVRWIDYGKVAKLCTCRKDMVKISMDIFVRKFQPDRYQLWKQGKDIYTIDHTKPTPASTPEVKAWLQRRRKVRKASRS
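Assay system: GST-GASC-1 enzyme fragment 2-372 | Amount: 10 nM enzyme | Medium: HEPES buffer, pH 7.5, plus ascorbate | Reagent: H3K9me3 peptide substrate, Fe(II), 2-oxoglutarate | Doses: Single-point compound screen | Incubation: 30 min demethylation and 1 h detection at room temperature | Measured by: LANCE TR-FRET, excitation 340 nm, emissions 618 and 671 nm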
T cruzi growth-1: T. cruzi intracellular proliferation inhibitors, primary screen, cell-based, beta-gal Tulahuen parasites, NIH3T3 host, luminescence. T. cruzi beta-gal in NIH3T3, GalScreen luminescence, 90 h. 5.9% of 77,000 active. inhibition, % at 8.34 µM;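 active = mean inhibition above about 93%, with at least 55% of replicates each passing it, limit read from the data, passing the limit was not always enough; inconclusive = only one of those two conditions holds; inactive = neither condition holds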
Pf Dd2 inh: P. falciparum Dd2 growth inhibitors, primary screen, SYBR Green fluorescence, single dose replicates; activity change, % at 10 µM; 2.3% of 94,000 active; 72 h; hits give low values; AID 1159554, 2015; in the data active = activity change below about -80%; inconclusive = no clear call, values can overlap the other calls
IDH1 R132H inh: inhibitors of IDH1 R132H reductase, primary screen, biochemical, plate reader, single point; Isocitrate dehydrogenase [NADP] cytoplasmic (Homo sapiens), O75874; diaphorase/resazurin fluorescence, 60 min; inhibition, % at 10 µM; 0.18% of 70,000 active; in the data active = inhibition above about 34%; inconclusive = no clear call, values can overlap the other calls; inactive = below about 11%;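 note: 0% = DMSO and 100% = no enzyme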
T cruzi growth-2: T. cruzi intracellular proliferation inhibitors, confirmation, cell-based, NIH3T3 host, beta-gal parasite, luminescence, cherry-pick | inhibition, % at 8.35 µM | 72% of 5,600 active | AID 651739, 2012 | T. cruzi beta-gal in NIH3T3, GalScreen luminescence, 90 h | shares compounds with T cruzi growth-1;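 active = mean replicate inhibition above about 95% and at least 55% of replicates individually reaching it, limit read from the data; inconclusive = only one of the two criteria is met; inactive = neither criterion is met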
T cruzi growth-3: inhibitors of intracellular T. cruzi replication, confirmation, NIH3T3 host cells, beta-gal parasites, cherry-pick, set 2; shares compounds with T cruzi growth-1; T. cruzi beta-gal in NIH3T3, GalScreen luminescence, 90 h; inhibition, % at 2.09 µM; 21% of 5,600 active;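 active = mean inhibition above about 95%, with at least 55% of replicates also reaching it, limit read from the data; inconclusive = meets just one of the two conditions; inactive = meets neither condition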;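 note: plate controls were neutral control median for no effect and positive control median for full effect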
NIH3T3 tox: cytotoxicity in mouse NIH/3T3 fibroblasts, confirmation, cytotoxicity control for T. cruzi proliferation inhibitor project, cell-based, cherry-pick, single point; cytotoxicity (signal decrease), % at 8.35 µM; 14% of 5,600 active; NIH/3T3 viability, CellTiter-Glo ATP luminescence, 90 h; shares compounds with T cruzi growth-1;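 active = mean signal decrease across replicates above about 35% based on untreated-well scatter, with enough replicates individually passing, limit read from the data; inconclusive = no rule stated though some were filed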;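 note: 0% = median of neutral control wells and 100% = median of positive control wells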
NIH3T3 tox 2: NIH/3T3 fibroblast cytotoxicity, confirmation, cytotoxicity control, cell-based, cherry-pick, single point, set 2 | shares compounds with T cruzi growth-1 | NIH/3T3 viability, CellTiter-Glo ATP luminescence, 90 h | inhibition, % at 24.9 µM | 56% of 5,600 active | AID 651744, 2012;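 active = mean loss of cell viability signal at or above a set limit, and enough replicates individually reaching it; inconclusive = meets only the mean limit or only the replicate share; inactive = meets neither condition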;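 note: 0% = median of neutral control wells and 100% = median of positive control wells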
Starred values were filed as active, the others as inactive; ? = inconclusive; nt = not tested or not shown.

SMILES	GASC1 inh	T cruzi growth-1	Pf Dd2 inh	IDH1 R132H inh	T cruzi growth-2	T cruzi growth-3	NIH3T3 tox	NIH3T3 tox 2
C[C@H]1CN([C@@H](C)CO)S(=O)(=O)c2ccc(-c3ccncc3)cc2O[C@@H]1CN(C)Cc1cncnc1	-1	108*	0	0	103*	94	-2	17
O=C(CSc1nc2ccccc2o1)Nc1ccc(Br)cc1Cl	nt	nt	nt	0	nt	nt	nt	nt
C[C@@H]1CN([C@H](C)CO)S(=O)(=O)c2ccc(-c3ccccc3)cc2O[C@@H]1CN(C)Cc1cccc(F)c1	-2	124*	-52	-6	112*	88	12	104*
C[C@@H]1CN([C@H](C)CO)C(=O)c2cccc(NC(=O)c3ccc(-c4nccs4)cc3)c2O[C@H]1CN(C)C(=O)Nc1ccc(C(F)(F)F)cc1	?	115*	-11	nt	100*	72	28	72*
N#C[C@@H]1N[C@H](CO)[C@@H]1c1ccc(C#Cc2ccccc2F)cc1	-1	79	7	nt	nt	nt	nt	nt
C[C@@H]1CN([C@@H](C)CO)S(=O)(=O)c2ccc(C#Cc3cccc(F)c3)cc2O[C@@H]1CN(C)S(=O)(=O)c1cn(C)cn1	0	94	-17	-3	nt	nt	nt	nt
O=C(Nc1ccccc1F)N1CCCCN2[C@H](CO)[C@@H](c3ccc(-c4cccnc4)cc3)[C@@H]2C1	0	55	7	nt	nt	nt	nt	nt
NC(=O)c1ccc2nc3ccsc3c(=O)n2c1	nt	nt	nt	-1	nt	nt	nt	nt
CC(=O)Nc1ccc(NC(=O)CC2Sc3ccc(C(F)(F)F)cc3NC2=O)cc1 (stereo unspecified)	nt	nt	nt	9	nt	nt	nt	nt
Cc1noc(C)c1NC(=O)Nc1ccc2c(c1)C(=O)N(C)[C@H]1CC[C@H](CC(=O)N[C@H]3CCN(Cc4ccccc4)C3)O[C@H]1CO2	0	106*	-72	nt	-20	-18	6	2
Cc1ccc(-c2noc(CCC(=O)NC(C)(C)C)n2)cc1	nt	nt	nt	0	nt	nt	nt	nt
CCCC#Cc1ccc2c(c1)O[C@H](CN(C)Cc1ccccn1)[C@@H](C)CN([C@H](C)CO)S2(=O)=O	1	104*	nt	1	108*	75	40*	69*
COc1ccc(NC(=O)N(C)C[C@@H]2Oc3cc(-c4ccc(C)cc4)ccc3S(=O)(=O)N([C@H](C)CO)C[C@@H]2C)cc1	-1	123*	-90*	-2	105*	85	47*	25
COc1cccc(-c2ccc3c(c2)O[C@H](CN(C)Cc2cncnc2)[C@@H](C)CN([C@@H](C)CO)S3(=O)=O)c1	-4	58	-10	0	nt	nt	nt	nt
CCCNC(=O)N1[C@H](CO)[C@@H](c2ccc(-c3cccc(OC)c3)cc2)[C@@H]1C#N	-2	86	-21	nt	nt	nt	nt	nt
C[C@@H](O)C#Cc1ccc([C@H]2[C@@H](CO)N3CCCCN(C(=O)c4ccc(F)cc4)C[C@H]23)cc1	2	99*	-30	nt	102*	15	-1	-12
C[C@H](CO)N1C[C@H](C)[C@H](CN(C)CC2CCCCC2)OCCCC[C@H](C)Oc2ccc(NC(=O)Nc3ccccc3)cc2C1=O	1	?	-77	5	98*	60	13	105*
CC(=O)c1cccc(NC(=S)NCc2ccccn2)c1	nt	nt	nt	0	nt	nt	nt	nt
C[C@H]1CN([C@@H](C)CO)S(=O)(=O)c2ccc(-c3cccc(F)c3)cc2O[C@H]1CN(C)S(=O)(=O)c1ccccc1	-1	119*	-63	0	99*	106*	42*	62*
CCCN1[C@H](C(=O)N[C@@H](C)c2ccccc2)[C@@H](CO)[C@@H]2Cn3c(ccc(-c4cccc(F)c4)c3=O)[C@@H]21	14	108*	nt	nt	97*	63	3	68*
O=C(C[C@@H]1CC[C@H]2[C@@H](COC[C@@H](O)CN2C(=O)c2ccncc2)O1)NCc1ccc(-c2ccccc2)cc1	0	117*	-23	nt	12	15	1	19
COCC(=O)Nc1ccc2c(c1)C(=O)N(C)C[C@H](OC)[C@H](C)CN(Cc1cc(F)ccc1F)[C@H](C)CO2	2	105*	-79	0	1	11	2	?
OC[C@@H]1[C@H](c2ccc(-c3ccc(F)cc3)cc2)[C@@H]2CN(Cc3cccnc3)CCCCN12	0	123*	-40	nt	106*	66	28	95*
C[C@H]1CN([C@@H](C)CO)S(=O)(=O)c2ccc(/C=C/c3ccccc3)cc2O[C@H]1CN(C)C(=O)c1ccncc1	-7	106*	5	0	109*	86	44*	70*
CCCC#Cc1ccc([C@@H]2[C@H](CO)N3CCCCN(C(=O)c4ccc5c(c4)OCO5)C[C@@H]23)cc1	-2	?	-24	nt	106*	38	30	103*
SMILES	GASC1 inh	T cruzi growth-1	Pf Dd2 inh	IDH1 R132H inh	T cruzi growth-2	T cruzi growth-3	NIH3T3 tox	NIH3T3 tox 2
C[C@@H]1CCCCO[C@@H](CN(C)C)[C@H](C)CN([C@H](C)CO)C(=O)c2cc(NC(=O)CCCCCC(=O)Nc3ccccc3N)ccc2O1	0	73	43	nt	nt	nt	nt	nt
O=S(=O)(c1ccc(F)cc1)N1CCCCN2[C@@H](CO)[C@H](c3ccc(C#CC4CC4)cc3)[C@@H]2C1	1	?	-29	nt	109*	44	44*	103*
N#C[C@H]1[C@H](c2ccc(C#Cc3ccccc3F)cc2)[C@@H](CO)N1C(=O)C1CCCCC1	-1	87	-51	nt	nt	nt	nt	nt
COc1ccc2c3c([nH]c2c1)[C@H](CO)N(Cc1ccccc1F)CC31CN(C)C1	0	nt	-53	nt	nt	nt	nt	nt
O=C(Nc1ccc(Cl)cc1)N1C[C@@H]2[C@H](c3ccccc31)[C@H](CO)N2CC1CCCCC1	0	118*	-21	nt	111*	31	15	103*
COc1ccccc1-c1ccc2c(c1)O[C@H](CN(C)S(=O)(=O)c1ccccc1)[C@@H](C)CN([C@@H](C)CO)S2(=O)=O	nt	93*	-56	nt	95*	20	36*	47*
